In the library only some 2.2% were active in any assay of this set; here they are far more common.
NS3 helicase inh – blocks Hepatitis C virus NS3 helicase unwinding | actives 0.56% (n = 290,000) | NS3 helicase DNA unwinding, Cy5 molecular beacon fluorescence | inhibition, % at 10.9 µM | AID 1800;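 active = inhibition above the mean of all tested compounds plus 3 SD, set per campaign, cut at about 35% in these data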;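 note: 0% = DMSO wells and 100% = thioflavine S control wells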
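Test system: hepatitis C virus NS3 helicase domain fragment enzyme. Also added: annealed dual-labelled DNA beacon duplex, ATP-started. Timing: 60 min unwinding reaction at 25 °C after ATP addition. Technique: Cy5 fluorescence. Measure: % inhibition of unwinding.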
DAGLB inh – diacylglycerol lipase beta (human) inhibition; inhibition, % at 5.17 µM; Q8NCG7; HEK293T DAGLB membrane lysate, EnzChek fluorogenic substrate; actives 0.059% (n = 340,000); in the data active = inhibition above about 34%;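 note: 0% = enzyme with vehicle and 100% = wells lacking enzyme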
Target sequence (Q8NCG7 whole entry, looked up): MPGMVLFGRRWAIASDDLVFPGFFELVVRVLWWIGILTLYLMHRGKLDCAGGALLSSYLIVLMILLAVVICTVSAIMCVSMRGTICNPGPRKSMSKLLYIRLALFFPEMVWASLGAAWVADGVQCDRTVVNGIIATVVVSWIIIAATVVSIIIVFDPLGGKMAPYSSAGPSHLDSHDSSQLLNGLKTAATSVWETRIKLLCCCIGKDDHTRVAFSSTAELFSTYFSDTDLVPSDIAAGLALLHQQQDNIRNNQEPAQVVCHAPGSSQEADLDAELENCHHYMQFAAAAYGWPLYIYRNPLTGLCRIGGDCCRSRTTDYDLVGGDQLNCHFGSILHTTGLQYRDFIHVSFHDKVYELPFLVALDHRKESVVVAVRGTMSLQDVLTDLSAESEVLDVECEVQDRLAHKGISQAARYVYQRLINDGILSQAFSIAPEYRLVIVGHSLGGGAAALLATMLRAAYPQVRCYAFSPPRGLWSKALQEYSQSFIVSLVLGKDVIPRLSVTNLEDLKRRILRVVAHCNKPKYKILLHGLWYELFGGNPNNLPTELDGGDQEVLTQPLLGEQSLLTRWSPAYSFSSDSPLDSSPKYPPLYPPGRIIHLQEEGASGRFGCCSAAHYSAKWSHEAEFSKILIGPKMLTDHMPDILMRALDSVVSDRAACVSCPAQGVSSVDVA
FID counter – counter-screen for HCV NS3 helicase inhibitors: DNA intercalator displacement. inhibition, % at 7.9 µM. DNA fluorescent intercalator displacement, fluorescence. actives 0.17% (n = 290,000); in the data active = inhibition above about 37%;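 note: 0% = vehicle and 100% = reference compound; higher means more ethidium bromide displaced from hairpin DNA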
GPR7 antag – human neuropeptides B/W receptor 1 antagonism. actives 1.1% (n = 290,000). inhibition, % at 4.4 µM. GPR7-expressing cells, fluorescence antagonist assay. P48145; in the data active = inhibition above about 16%, passing the limit was not always enough;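 note: cells stimulated with the agonist NPW; 0% = agonist with vehicle and 100% = vehicle without agonist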
GRK2 aptamer HTS – blocks RNA aptamer binding to human GRK2; P25098; bead flow cytometry, FAM-aptamer displacement from GRK2; inhibition of aptamer binding, % at 10 µM; actives 0.59% (n = 330,000);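 active = inhibition of aptamer binding above 40%, roughly 3 SD of noise, on plates passing a quality check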;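 note: median bead fluorescence of bound FAM aptamer so fluorescent compounds give negative values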
core dimer inh – HCV core protein dimerization inhibition; TR-FRET GST/Flag-core106 dimerization, 1536-well; inhibition, % at 5 µM; AID 1899; actives 0.33% (n = 300,000);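 active = inhibition above the mean of all tested compounds plus 3 SD, set per screening campaign, cut at about 45% in these data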
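assay system = GST-tagged and Flag-tagged HCV core protein residues 1-106 | controls = unlabelled core106 and no-GST-core106 wells | incubation = compound-protein-antibody incubation 4 h at 22.5 °C | probe or stimulus = Eu donor and XL665 acceptor anti-tag antibodies | read-out = % inhibition based on acceptor/donor emission ratio | signal = TR-FRET 671 and 617 nm emission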
GPR7 antag conf – confirmation of human GPR7 antagonists. shares compounds with GPR7 antag. GPR7-expressing cells, calcium fluorescence antagonist mode. inhibition, % at 4.4 µM. actives 52% (n = 2,400); in the data active = inhibition above about 24%;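 note: stimulated with the GPR7 agonist NPW; 0% = agonist plus vehicle and 100% = vehicle alone without agonist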
MCHR1 antagonist – MCHR1 (human) antagonism in GPR7 counter-screen; MCHR1-expressing cells, fluorescence antagonist assay; AID 2148; shares compounds with GPR7 antag; actives 62% (n = 2,400); inhibition, % at 4.4 µM; in the data active = inhibition above about 22%;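 note: 0% = vehicle with agonist and 100% = vehicle without agonist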
* = called active by the depositor; . = no result shown.

SMILES	NS3 helicase inh	DAGLB inh	FID counter	GPR7 antag	GRK2 aptamer HTS	core dimer inh	GPR7 antag conf	MCHR1 antagonist
CCOC(=O)C(=Cc1ccc2c(c1)OCO2)c1ccccc1	.	-13.0	.	.	.	.	.	.
O=C(Nc1ccc(Cl)c(S(=O)(=O)N2CCOCC2)c1)c1ccccc1-c1ccc(C(F)(F)F)cc1	-2.7	-5.4	-1.9	-0.1	0.0	17.8	.	.
Cc1nc(N2CCN(S(=O)(=O)c3ccccc3C#N)CC2)c2c(-c3ccccc3)csc2n1	.	-4.2	.	.	3.0	.	.	.
COc1cc(-c2noc(C)c2/C=C/c2cccc([N+](=O)[O-])c2)cc(OC)c1OC	1.4	-7.2	-27.5	35.4*	1.0	-0.5	45.6*	65.5*
CCN1/C(=C/c2ccc3cc(C)cc(C)c3[n+]2CC)Sc2cc(C)ccc21	-63.7	-4.0	-14.6	9.9	.	.	.	.
O=C(c1ccco1)N1CCCC(c2nc(-c3ccc(S(=O)(=O)NCc4ccccc4)cc3)no2)C1 (stereo unspecified)	-8.8	-3.9	-31.4	72.5*	1.0	12.2	39.3*	72.4*
CN(C)CCCN(C(=O)c1ccc(S(=O)(=O)N(C)C2CCCCC2)cc1)c1nc2ccc(Br)cc2s1	-30.0	-5.2	24.9	21.7*	0.0	-14.7	50.4*	54.8*
COc1ccc(C(C(=O)NC2CCCC2)N(C(=O)c2snc(-c3ccc(F)cc3)c2N)c2ccccc2)cc1 (stereo unspecified)	1.8	-1.4	3.0	12.2	1.0	38.5	.	.
O=C(CCc1nnc(C2(c3ccc(Cl)cc3)CCC2)o1)NCCCn1cccn1	-6.3	0.9	-14.4	-8.5	3.0	0.8	.	.
CCOC(=O)C(C)On1c(-c2ccc(Cl)cc2)nc2ccc([N+](=O)[O-])cc21 (stereo unspecified)	-5.4	0.9	15.5	26.4*	4.0	8.5	34.5*	51.5*
CCC1Oc2ccc(C)cc2N(CC(=O)NCc2cccc(OC)c2)C1=O (stereo unspecified)	10.1	-10.8	-21.4	23.6*	1.0	-3.2	14.1	22.7*
Cc1c(C(=O)N2CCN(c3ccc(F)cc3)CC2)sc2ncnc(N3CCN(c4ccccn4)CC3)c12	-12.6	1.2	-40.0	22.6*	3.0	19.1	15.8	69.5*
O=C(CSCc1ccccc1)Nc1ccc2c(c1)C(=O)NC2=O	2.2	-4.3	-0.1	23.5*	0.0	-0.2	35.5*	34.4*
N#C/C(=C/C1=C(N2CCOCC2)C(=C/c2ccc(Cl)cc2)/CC1)C(=O)Nc1ccccc1F	.	-2.9	.	.	.	.	.	.
CC1CCCC(NC(=O)CNC(=S)N(Cc2ccccc2)Cc2cccs2)C1C (stereo unspecified)	10.2	1.8	-22.7	21.6*	3.0	4.0	32.0*	24.1*
C/C(=N\NC(=O)CCn1nnc2ccccc21)c1ccco1	4.6	1.6	-8.2	21.3*	3.0	-0.7	-5.6	11.4
COc1ccc2cc(C#N)c(NC(C)C)nc2c1	3.7	-2.5	-4.8	6.1	2.0	-3.6	.	.
CCOC(=O)c1nn(-c2ccccc2C)c(=O)c(C#N)c1C	3.1	-1.5	-1.8	29.3*	0.0	1.5	-12.0	2.6
c1ccc(Cc2nnc(-c3ccccc3)o2)cc1	7.8	-4.5	-10.7	69.5*	4.0	-1.9	71.4*	60.3*
CCc1ccc(-c2nc(CN3CCC(C(=O)N4CCN(c5ccccn5)CC4)CC3)c(C)o2)cc1	-68.8	-0.3	12.8	-4.8	0.0	3.0	.	.
COc1ccc(OC)c(S(=O)(=O)NC(N)=NCCc2ccccc2)c1	-7.1	-3.4	-9.5	-1.9	0.0	-8.3	.	.
CCNS(=O)(=O)c1ccc(CCC(=O)N2CCCC2)cc1	9.5	-1.3	-3.7	-2.9	0.0	-14.0	.	.
CN1CCN(c2oc(COc3ccc(-c4ccccc4)cc3)nc2C#N)CC1	-85.2	-1.1	19.6	26.8*	0.0	0.1	13.1	40.7*
CC(C)C1N(C(=O)CN2CCCCC2)CCN1S(=O)(=O)c1ccccc1 (stereo unspecified)	-6.6	-1.4	8.7	26.6*	1.0	-3.5	-8.9	-1.7
CC(=O)Nc1ccc(Sc2ncccc2C(=O)Nc2ccc(F)cc2)cn1	-2.3	1.5	-2.3	62.3*	1.0	-5.2	97.8*	97.7*

Screens deposited in PubChem by several laboratories.
